Drawing on paper PMC9590589 (RSC Advances, 2022), this text covers IC50 for 2 compounds.

Holding throughout (type): cell-based
For data set [1], the system named is MDA-MB231 (breast) cells. As to the kind of experiment: MTT cytotoxicity assay, MDA-MB231. The following applies: Homo sapiens, MDA-MB-231, 24 h, read-out: Cytotoxic activity, IC50, MDA-MB231. Put shortly:
(§1)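 Cells grown in DMEM/F12 with 10% FBS, penicillin (100 U mL−1) and streptomycin (100 μg mL−1) at 37 °C, 5% CO2, and passaged twice weekly by trypsinization. Seeded at 5 × 10^3 cells per well for 24 h, then exposed to a range of test compound concentrations for 24 h. MTT (5 mg mL−1 stock) added for 2 h, supernatant removed, formazan dissolved in DMSO, absorbance read at 540 nm, and IC50 calculated. Controls: doxorubicin (positive) and 0.75% DMSO (negative).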
On the technique in general: Formazan colour is commonly taken as a measure of viable cells.

The nature of data set [2]: MTT cytotoxicity assay, NHDF. The following applies: human, normal human dermal fibroblasts (NHDF). Put shortly: as §1
Data set [3] has as its system MDA-MB231, Huh-7, KKU-100 and normal human dermal fibroblast (NHDF) cell lines. The data set is described as follows: MTT cytotoxicity assay, all cell lines. The following applies: 24 h, read-out: IC50 values against all the cell lines. The method, boiled down: as §1
Data set [4] concerns Huh-7 (hepatocellular carcinoma) cells. The data set is described as follows: MTT cytotoxicity assay, Huh-7. The conditions noted are these: Homo sapiens, Huh-7, 24 h, read-out: Cytotoxic activity, IC50, Huh-7. The method, boiled down: as §1
The subject of data set [5] is KKU-100 (cholangiocarcinoma) cells. As to the kind of experiment: MTT cytotoxicity assay, KKU-100. The following applies: Homo sapiens, KKU100, 24 h, read-out: Cytotoxic activity, IC50, KKU-100. The method, boiled down:
as §1

Some results are limits rather than exact numbers.

The term IC50 denotes the concentration that gives 50% inhibition. Turning to `CC(C)=CCOc1ccc(-c2coc3cc(OCC=C(C)C)cc(O)c3c2=O)cc1` [Compound 9, 7,4′-di-O-prenylgenistein], the IC50 in data set [1], in data set [3], in data set [4] and in data set [5] was more than 100 µM throughout. This compound also had a 50% inhibitory concentration (IC50) at 24 h in data set [2] of more than 100 µM.

For `COc1cccc2c1C(=O)c1c(O)c3c(c(O)c1C2=O)C[C@@](O)(C(=O)CO)C[C@@H]3O[C@H]1C[C@H](N)[C@H](O)[C@H](C)O1` [Doxorubicin, reference compound], it took 5 µM to reach half-maximal inhibition in data set [2] (IC50 at 24 h). Besides, the half-maximal inhibitory concentration (IC50) in data set [5] is 1.9 µM.
